Measured values from ChEMBL document CHEMBL1671683, “Activity of linezolid in an in vitro pharmacokinetic-pharmacodynamic model using different dosages and Staphylococcus aureus and Enterococcus faecalis strains with and without a hypermutator phenotype” (Antimicrob Agents Chemother, 2010).

Assays:
Staphylococcus aureus [1] = assay: Bactericidal activity against 14 hrs peripheral compartment culture samples of Staphylococcus aureus RN4220 MutS2 in two-compartment pharmacokinetic/pharmacodynamic model assessed as effect on bacterial count at 600 mg, bid administered as 0.5 hr infusion; type: functional
Outline: (§1)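 An 18-h culture concentrated 50-fold was injected into the peripheral compartment 3 h pre-sampling (~10^8 CFU/ml E. faecalis, 10^9 S. aureus). Counts came from dilution plating (detection limit 2–3 log10 CFU/ml), expressed as Δlog CFU/ml from treatment start. Run in duplicate.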

Enterococcus faecalis [2] = assay: Bactericidal activity against 13 hrs peripheral compartment culture samples of Enterococcus faecalis ATCC 29212 in two-compartment pharmacokinetic/pharmacodynamic model assessed as effect on bacterial count at 200 mg, bid administered as 0.5 hr infusion; type: functional; outline: as §1
Enterococcus faecalis [3] = assay: Bactericidal activity against 48 hrs peripheral compartment culture samples of Enterococcus faecalis ATCC 29212 in two-compartment pharmacokinetic/pharmacodynamic model assessed as effect on bacterial count at 200 mg, bid administered as 0.5 hr infusion; type: functional; outline: as §1
Enterococcus faecalis [4] = assay: Bactericidal activity against 1 hr peripheral compartment culture samples of Enterococcus faecalis ATCC 29212 in two-compartment pharmacokinetic/pharmacodynamic model assessed as effect on bacterial count at 600 mg, bid administered as 0.5 hr infusion; type: functional
Outline: (§2)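 Two-compartment hollow-fibre model in cation-adjusted, protein-free MH broth, 37°C. Linezolid given as simulated 0.5-h infusion twice daily. Inoculum grown 18 h, concentrated 50-fold and placed in the peripheral compartment 3 h before t0. Peripheral samples at set times counted by dilution plating. First 10-fold dilution not plated, limiting detection to 2–3 log10 CFU/ml. Δlog CFU/ml taken from t0 count. Duplicates.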

Enterococcus faecalis [5] = assay: Bactericidal activity against 48 hrs peripheral compartment culture samples of Enterococcus faecalis ATCC 29212 in two-compartment pharmacokinetic/pharmacodynamic model assessed as effect on bacterial count at 600 mg, bid for every 12 hrs administered as 0.5 hrs infusion; type: functional; outline: as §1
Enterococcus faecalis [6] = assay: Bactericidal activity against 14 hrs peripheral compartment culture samples of Enterococcus faecalis Ef1497 in two-compartment pharmacokinetic/pharmacodynamic model assessed as effect on bacterial count at 600 mg, bid administered as 0.5 hr infusion; type: functional; outline: as §1
Enterococcus faecalis [7] = assay: Bactericidal activity against 1 hr peripheral compartment culture samples of Enterococcus faecalis Ef1497 in two-compartment pharmacokinetic/pharmacodynamic model assessed as effect on bacterial count at 800 mg, bid administered as 0.5 hr infusion; type: functional; outline: as §2
Enterococcus faecalis [8] = assay: Bactericidal activity against 12 hrs peripheral compartment culture samples of Enterococcus faecalis Ef1497 in two-compartment pharmacokinetic/pharmacodynamic model assessed as effect on bacterial count at 800 mg, bid administered as 0.5 hr infusion; type: functional; outline: as §1
Enterococcus faecalis [9] = assay: Bactericidal activity against 13 hrs peripheral compartment culture samples of Enterococcus faecalis Ef1497 in two-compartment pharmacokinetic/pharmacodynamic model assessed as effect on bacterial count at 800 mg, bid administered as 0.5 hr infusion; type: functional; outline: as §1
Enterococcus faecalis [10] = assay: Bactericidal activity against 1 hr peripheral compartment culture samples of Enterococcus faecalis Ef1497 MutM3 in two-compartment pharmacokinetic/pharmacodynamic model assessed as effect on bacterial count at 200 mg, bid administered as 0.5 hr infusion; type: functional; outline: as §2
Enterococcus faecalis [11] = assay: Bactericidal activity against 1 hr peripheral compartment culture samples of Enterococcus faecalis Ef1497 MutM3 in two-compartment pharmacokinetic/pharmacodynamic model assessed as effect on bacterial count at 600 mg, bid administered as 0.5 hr infusion; type: functional; outline: as §2
[12] = Tmax in two-compartment pharmacokinetic/pharmacodynamic model at 800 mg, bid administered as 0.5 hrs infusion; type: ADME, organism-based; conditions: iv
Outline: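 Two-compartment in vitro hollow-fibre model in cation-adjusted, protein-free Mueller-Hinton broth at 37°C. Human total-plasma linezolid profile simulated as 0.5-h infusion every 12 h for 48 h, computer-controlled syringe pump into central compartment. […] Peripheral samples assayed by validated HPLC-UV (quantification limit 0.39 μg/ml). Tmax read directly from concentration-time profiles. Run in duplicate.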

[13] = Total clearance in two-compartment pharmacokinetic/pharmacodynamic model at 200 mg, bid administered as 0.5 hrs infusion; type: ADME, organism-based; conditions: iv
[14] = Apparent volume of distribution in two-compartment pharmacokinetic/pharmacodynamic model at 400 mg, bid administered as 0.5 hrs infusion; type: ADME, organism-based; conditions: iv
[15] = Apparent volume of distribution in two-compartment pharmacokinetic/pharmacodynamic model at 800 mg, bid administered as 0.5 hrs infusion; type: ADME, organism-based; conditions: iv
Staphylococcus aureus [16] = assay: Bactericidal activity against 1 hr peripheral compartment culture samples of Staphylococcus aureus RN4220 in two-compartment pharmacokinetic/pharmacodynamic model assessed as effect on bacterial count at 600 mg, bid administered as 0.5 hr infusion; type: functional; outline: as §2
Staphylococcus aureus [17] = assay: Bactericidal activity against 14 hrs peripheral compartment culture samples of Staphylococcus aureus RN4220 in two-compartment pharmacokinetic/pharmacodynamic model assessed as effect on bacterial count at 600 mg, bid administered as 0.5 hr infusion; type: functional; outline: as §1
[18] = test system: Staphylococcus aureus subsp. aureus RN4220; assay: AUBC (0 to 24 hrs) in Staphylococcus aureus RN4220MutS2 in two-compartment pharmacokinetic/pharmacodynamic model at 600 mg, bid administered as 0.5 hr infusion for 2 days; type: functional
Outline: (§3)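 Hollow-fibre two-compartment model in cation-adjusted, protein-free MH broth at 37°C. Human total-plasma linezolid profile simulated as 0.5-h infusion every 12 h for 48 h. Concentrated 18-h culture injected into the peripheral compartment 3 h before first sample, giving about 10^8 (E. faecalis) or 10^9 (S. aureus) CFU/ml. Viable counts by dilution plating over 0–24 h. Area indices calculated versus growth control curve. Duplicate runs.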

Enterococcus faecalis [19] = assay: AUBC (0 to 24 hrs) in Enterococcus faecalis ATCC 29212 in two-compartment pharmacokinetic/pharmacodynamic model at 600 mg, bid administered as 0.5 hr infusion for 2 days; type: functional; outline: as §3
[20] = test system: Staphylococcus aureus subsp. aureus RN4220; assay: ABBC (0 to 24 hrs) in Staphylococcus aureus RN4220 MutS2 in two-compartment pharmacokinetic/pharmacodynamic model at 600 mg, bid administered as 0.5 hr infusion for 2 days; outline: as §3
Enterococcus faecalis [21] = assay: ABBC (0 to 24 hrs) in Enterococcus faecalis Ef1497 in two-compartment pharmacokinetic/pharmacodynamic model at 600 mg, bid administered as 0.5 hr infusion for 2 days; type: functional; outline: as §3
[22] = Cmax in two-compartment pharmacokinetic/pharmacodynamic model at 200 mg, bid administered as 0.5 hr infusion over 24 hrs; type: ADME, organism-based; set-up: dose 200 mg; conditions: iv
[23] = Total clearance in two-compartment pharmacokinetic/pharmacodynamic model at 600 mg, bid administered as 0.5 hr infusion over 24 hrs; type: ADME, organism-based; conditions: in vivo, iv
[24] = Total clearance in two-compartment pharmacokinetic/pharmacodynamic model at 800 mg, bid administered as 0.5 hr infusion over 24 hrs; type: ADME, organism-based; conditions: in vivo, iv
[25] = Apparent volume of distribution in two-compartment pharmacokinetic/pharmacodynamic model at 200 mg, bid administered as 0.5 hr infusion over 24 hrs; type: ADME, organism-based; conditions: in vivo, iv
in vitro = conditions: two-compartment pharmacokinetic/pharmacodynamic model, iv, 200 mg
[26] = Apparent volume of distribution in two-compartment pharmacokinetic/pharmacodynamic model at 600 mg, bid administered as 0.5 hrs infusion; conditions: iv

## CC(=O)NC[C@H]1CN(c2ccc(N3CCOCC3)c(F)c2)C(=O)O1 [LINEZOLID]
Staphylococcus aureus [1]
  log10CFU/ml: -0.58
Enterococcus faecalis [2]
  log10CFU/ml: 0.28
Enterococcus faecalis [3]
  log10CFU/ml: 1.23
Enterococcus faecalis [4]
  log10CFU/ml: -0.12
Enterococcus faecalis [5]
  log10CFU/ml: 0.53
Enterococcus faecalis [6]
  log10CFU/ml: 0.13
Enterococcus faecalis [7]
  log10CFU/ml: -0.02
Enterococcus faecalis [8]
  log10CFU/ml: -0.16
Enterococcus faecalis [9]
  log10CFU/ml: -0.16
Enterococcus faecalis [10]
  log10CFU/ml: 0.02
Enterococcus faecalis [11]
  log10CFU/ml: -0.01
[12]
  Tmax: 0.5 h
[13]
  clearance: 248 mL/min
[14]
  Vd: 130 L
[15]
  Vd: 124 L
Staphylococcus aureus [16]
  log10CFU/ml: -0.07
Staphylococcus aureus [17]
  log10CFU/ml: -0.24
[18]
  AUBC: 228.8 log10CFU/ml.hr
Enterococcus faecalis [19]
  AUBC: 217.8 log10CFU/ml.hr
[20]
  ABBC: -2.27 log10CFU/ml.hr
Enterococcus faecalis [21]
  ABBC: -1.49 log10CFU/ml.hr
[22]
  Cmax: 4790 ng/mL
[23]
  clearance: 215 mL/min
[24]
  clearance: 228 mL/min
[25]
  Vd: 137 L
In vitro
  half-life: 6.27 h
[26]
  Vd: 115 L
